From ChEMBL document CHEMBL1926612, “Solid-phase synthesis of 2'-hydroxychalcones. Effects on cell growth inhibition, cell cycle and apoptosis of human tumor cell lines” (2012)
Activity calls are given as the source filed them. The calls are words filed in the database; no cut-off is given here.

Assays:
Format in all cases: functional
[1] = tested on: MCF7; assay: Growth inhibition of human MCF7 cells after 48 hrs by SRB assay; details: MCF7, 48 h
Procedure, shortened: (§1)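 Cells seeded to stay in exponential growth (MCF-7 and NCI-H460 5.0 × 10³ cells/well, A375-C5 7.5 × 10³ cells/well) and left to adhere overnight. Then 48 h exposure to five serial dilutions (1:2 or 1:3) from DMSO stocks diluted in medium; DMSO vehicle control maximum 0.25%. TCA fixation, SRB staining, Tris solubilisation, absorbance at 492 nm. GI50 taken from dose–response curves as 50% inhibition of net growth. Mean ± SEM of ≥3 independent experiments, in duplicate.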

[2] = tested on: NCI-H460; assay: Growth inhibition of human NCI-H460 cells after 48 hrs by SRB assay; details: NCI-H460, 48 h; procedure, shortened: as §1
[3] = Growth inhibition of human A375-C5 cells after 48 hrs by SRB assay; details: A375-C5, 48 h; procedure, shortened: as §1
[4] = tested on: MCF7; assay: Cell cycle arrest in human MCF7 cells assessed as accumulation at sub-G1 phase at 7.3 uM after 48 hrs by propidium iodide staining-based flow cytometric analysis relative to control
Procedure, shortened: (§2)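 MCF-7 plated in 6-well plates (5.0 × 10³ cells/well) and held 24 h at 37 °C. Exponentially growing cells then exposed 48 h at the single concentration stated. Untreated and highest-level DMSO controls included. Fixation in 70% ethanol at 4 °C for ≥12 h, then PBS with 0.1 mg/mL RNase A and 5 µg/mL PI. DNA content by flow cytometry, ≥20,000 events; sub-G1 fraction scored after debris exclusion. Mean ± SEM of three experiments; unpaired t-test versus untreated cells.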

[5] = tested on: MCF7; assay: Induction of apoptosis in human MCF7 cells at 7.3 uM by annexinV-propidium iodide staining-based flow cytometric analysis (reference value: 11.1%)
Procedure, shortened: (§3)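 MCF-7 handled as for the cell-cycle study: 48 h exposure at the stated concentration, with untreated cells and a highest-level DMSO control. Harvested cells stained with annexin V-FITC/PI per kit instructions. Flow cytometry with ≥20,000 events per sample; apoptosis given as % of total cells. Mean ± SEM of three experiments (DMSO control two); unpaired t-test against untreated cells.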

[6] = tested on: MCF7; assay: Induction of apoptosis in human MCF7 cells at 9.1 uM by annexinV-propidium iodide staining-based flow cytometric analysis (reference value: 11.1%); procedure, shortened: as §3
[7] = tested on: MCF7; assay: Cell cycle arrest in human MCF7 cells assessed as accumulation at sub-G1 phase at 8 uM after 48 hrs by propidium iodide staining-based flow cytometric analysis; procedure, shortened: as §2
[8] = tested on: MCF7; assay: Induction of apoptosis in human MCF7 cells at 8 uM by annexinV-propidium iodide staining-based flow cytometric analysis (reference value: 11.1%); procedure, shortened: as §3
[9] = tested on: MCF7; assay: Cell cycle arrest in human MCF7 cells assessed as accumulation at sub-G1 phase at 7.8 uM after 48 hrs by propidium iodide staining-based flow cytometric analysis; procedure, shortened: as §2
[10] = tested on: MCF7; assay: Induction of apoptosis in human MCF7 cells at 7.8 uM by annexinV-propidium iodide staining-based flow cytometric analysis (reference value: 11.1%); procedure, shortened: as §3
[11] = tested on: MCF7; assay: Induction of apoptosis in human MCF7 cells at 4.1 uM by annexinV-propidium iodide staining-based flow cytometric analysis (reference value: 11.1%); procedure, shortened: as §3
[12] = tested on: MCF7; assay: Induction of apoptosis in human MCF7 cells at 10.5 uM by annexinV-propidium iodide staining-based flow cytometric analysis (reference value: 11.1%); procedure, shortened: as §3
[13] = tested on: MCF7; assay: Induction of apoptosis in human MCF7 cells at 7.1 uM by annexinV-propidium iodide staining-based flow cytometric analysis (reference value: 11.1%); procedure, shortened: as §3

SMILES | GI50 [1] [µM] | GI50 [2] [µM] | GI50 [3] [µM] | also measured
O=C(/C=C/c1ccc(F)cc1)c1ccc(O)cc1O | 7.3 | 15.3 | 14.1 | Activity [4]: 11%; Activity [5]: 23.9%
COc1ccc(C2CC(=O)c3ccc(O)c(C)c3O2)c(OC)c1 (stereo unspecified) | 12.5 | > 150 | > 150 | 
COCOc1ccc(/C=C/C(=O)c2ccc(O)c(C)c2O)c(OCOC)c1 | 32.7 | > 150 | > 150 | 
COc1ccc(/C=C/C(=O)c2ccc(O)cc2O)c(OC)c1 | 19.5 | 37 | 30.3 | 
O=C(/C=C/c1ccc(OCc2ccccc2)cc1)c1ccc(O)cc1O | 8 | 10.5 | 9 | Activity [7]: Active; Activity [8]: 15.4%
CCCc1c(O)ccc2c1OC(c1cc(OC)c(OC)cc1OC)CC2=O (stereo unspecified) | 18.8 | 47 | 32 | 
CCCc1c(O)ccc(C(=O)/C=C/c2cc(OC)c(OC)c(OC)c2)c1O | 4.1 | 8.3 | 8.2 | Activity [11]: 14%
COc1cccc2c1C(=O)c1c(O)c3c(c(O)c1C2=O)C[C@@](O)(C(=O)CO)C[C@@H]3O[C@H]1C[C@H](N)[C@H](O)[C@H](C)O1 [DOXORUBICIN] | 0.0688 | 0.086 | 0.0915 | 
Cc1c(O)ccc(C(=O)/C=C/c2ccc(Cl)cc2Cl)c1O | 10.5 | 22.5 | 21.4 | Activity [12]: 16.6%
CCCc1c(O)ccc(C(=O)/C=C/c2ccccc2Cl)c1O | 7.1 | 12.5 | 14.2 | Activity [13]: 14.8%
CCCc1c(O)ccc(C(=O)/C=C/c2ccc(OCOC)cc2OCOC)c1O | 18.2 | 24.3 | 35 | 

Further lines, with some results ahead:

GI50 [1] [µM] | GI50 [2] [µM] | SMILES | GI50 [3] [µM] | also measured
13.3 | 24.7 | CCCc1c(O)ccc(C(=O)/C=C/c2ccc(OC)cc2)c1O | 46.3 | 
19.3 | 20.3 | Cc1c(O)ccc(C(=O)/C=C/c2ccc(C(F)(F)F)cc2)c1O | 24.7 | 
34.5 | 43 | Cc1c(O)ccc(C(=O)/C=C/c2ccc(Cl)cc2)c1O | 41.6 | 
9.1 | 24.5 | CCCc1c(O)ccc(C(=O)/C=C/c2cc(OC)c(OC)cc2OC)c1O | 23 | Activity [6]: 13.3%
7.8 | 8.2 | COc1cc(/C=C/C(=O)c2ccc(O)cc2O)cc(OC)c1OC | 8.1 | Activity [9]: Active; Activity [10]: 20%
31.8 | 60 | COc1cc(OC)c(OC)cc1/C=C/C(=O)c1ccc(O)cc1O | 34.8 | 
